Holding throughout (format): biochemical, Fischer 344 rats
Assay [1] has as its system Complex II dependent oxygen consumption. The settings on record: log dose response; no observed differences across brain regions. The gist of the method:
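Brain regions dissected from 16-week male rats; mitochondria purified by differential centrifugation, nitrogen disruption at 1200 psi and Ficoll gradient. Wells got 2.5 or 5 μg protein, were spun 200 × g, and were overlaid with respiration buffer pH 7.2 at 37 °C. […] 5–6 rats/group; two-way ANOVA.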

In assay [2] the target is Mitochondrial Complex I (Rattus norvegicus, UniProt P03889+Q641Y2). Briefly: Mitochondrial Complex I enzyme activity assay.
The test system of assay [3] is Complex I driven oxygen consumption. The conditions noted are these: cortical mitochondria. The method in brief:
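Cortical mitochondria were isolated by differential centrifugation, nitrogen bomb and Ficoll purification, then seeded on XF24 plates in respiration buffer (mannitol/sucrose/BSA/HEPES/MgCl/KH2PO4, pH 7.2, 37 °C). A modified protocol repeatedly measured O2 consumption in the same well after injecting low rotenone (10 fM, 10 pM, 10 nM; diluted in ethanol). 5–6 rats/group; two-way ANOVA with post hoc tests.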

Like-named read-outs stand apart in the source and are kept apart here.

Mitochondrial Complex I, sequence (Q641Y2 34-463): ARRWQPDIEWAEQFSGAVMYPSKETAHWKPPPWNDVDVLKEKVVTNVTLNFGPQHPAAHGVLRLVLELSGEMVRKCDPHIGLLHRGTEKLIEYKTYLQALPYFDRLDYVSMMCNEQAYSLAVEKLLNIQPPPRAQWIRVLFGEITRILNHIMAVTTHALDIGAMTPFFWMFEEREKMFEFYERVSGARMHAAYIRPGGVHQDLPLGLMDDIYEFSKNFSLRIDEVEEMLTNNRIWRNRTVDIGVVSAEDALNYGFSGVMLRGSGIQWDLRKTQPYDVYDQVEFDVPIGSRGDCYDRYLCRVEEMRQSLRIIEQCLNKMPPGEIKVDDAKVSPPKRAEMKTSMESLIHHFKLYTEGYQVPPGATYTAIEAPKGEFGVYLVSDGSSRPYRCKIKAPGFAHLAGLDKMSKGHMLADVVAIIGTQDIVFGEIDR
Mitochondrial Complex I, sequence (P03889 whole entry): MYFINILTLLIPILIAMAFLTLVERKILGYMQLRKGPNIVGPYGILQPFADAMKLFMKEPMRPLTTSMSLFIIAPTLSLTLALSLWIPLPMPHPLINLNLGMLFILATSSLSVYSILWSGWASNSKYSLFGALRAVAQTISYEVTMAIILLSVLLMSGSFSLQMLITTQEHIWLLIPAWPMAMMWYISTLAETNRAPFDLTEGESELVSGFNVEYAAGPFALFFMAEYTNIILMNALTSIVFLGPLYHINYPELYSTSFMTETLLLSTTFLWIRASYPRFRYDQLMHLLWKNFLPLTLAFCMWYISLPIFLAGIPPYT

For `O=C(O)CC(=O)O` [malonate], the “effect on mitochondrial driven oxygen consumption (Complex II)” value in assay [1] is “dose dependent decrease”.

In general, IC50 refers to the concentration that inhibits the measured activity by half. Lower therefore signals greater potency in that assay. As for `C=C(C)[C@H]1Cc2c(ccc3c2O[C@@H]2COc4cc(OC)c(OC)cc4[C@@H]2C3=O)O1` [rotenone], the 50% inhibitory concentration (IC50) in assay [2] was in the range of 0.163 to 0.238 nM. The “effect on mitochondrial oxygen consumption” value was “did not result in any reduction in oxygen consumption” in assay [3] (10 pM rotenone, up to 8 min following exposure); “significant reduction in mitochondrial oxygen consumption immediately following exposure” in assay [3] (10 nM rotenone); “no reduction in oxygen consumption” in assay [3] (10 fM rotenone).

The record behind these values is article PMC3535268 (Journal of neuroscience methods, 2011).
